We go through two compounds from PMC10985026 (Acta Pharmaceutica Sinica. B, 2023).

One experiment has as its system L-929. As to the kind of experiment: MTT cytotoxicity assay, L-929. It is filed as cell-based, murine. To be noted: read-out: IC50 L-929. The procedure, abridged: (§1)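 Cells were cultured in DMEM/RPMI-1640/MEM with 10% FBS and 1% penicillin–streptomycin at 37 °C, 5% CO2; Renca medium also had 1 mmol/L sodium pyruvate and 2 mmol/L L-glutamine. Cells at about 50% confluence in 96-well plates were exposed to a concentration series for 48 h (DMSO vehicle). MTT was added for 4 h at 37 °C, formazan dissolved in DMSO, and absorbance read on a plate reader. Results are mean ± SD.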
(In general: Tetrazolium dyes change colour on reduction, which living cells bring about.)

The next experiment relates to 4T1 subcutaneous tumor. The experiment can be described thus: Anti-tumor effect in vivo, 4T1 subcutaneous tumor model. More on the design: species or system BALB/c mouse. To be noted: 4T1-bearing BALB/c mice, after 27 days. The procedure, abridged: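 Subcutaneous 4T1 tumours were grown in female BALB/c mice (6–8 weeks, 18–20 g). At about 50 mm3 on day 7, mice were randomised to five groups: PBS, each parent drug alone, the parent drugs combined, or test compound. Dosing was i.v. every two days, with body weight and tumour volume measured regularly. Main organs and blood were collected at study end for safety assessment.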

A further experiment deals with HUVEC. The experiment can be described thus: MTT cytotoxicity assay, HUVEC. In kind it is cell-based, human. Particulars: 48 h, read-out: IC50 HUVEC. The method, boiled down: as §1
Experiment [1] relates to 4T1 (breast cancer) cells. As to the kind of experiment: MTT cytotoxicity assay, 4T1. In kind it is cell-based, murine. To be noted: 48 h, read-out: IC50 4T1.
A further experiment concerns NLRP3 inflammasome. The experiment can be described thus: Western blot of NLRP3. In kind it is cell-based, murine. To be noted: 4T1, 2 μmol/L, 24 h, compared to control group. The method, boiled down:
(§2)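 4T1 cells at about 70% confluence in 6-well plates were treated 24 h with test compound or DMSO vehicle. Protein was extracted in RIPA buffer with PMSF and phosphatase inhibitors, immunoblotted, and detected by enhanced chemiluminescence imaging. Sam50/COX II blots: n = 3.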

A further experiment relates to Sam50 and COX II. As to the kind of experiment: Western blot of Sam50 and COX II. It is filed as cell-based, murine. Particulars: 4T1, 2 μmol/L, 24 h. The method, boiled down: as §2
Experiment [2] relates to Renca (kidney cancer) cells. The experiment can be described thus: MTT cytotoxicity assay, Renca. In kind it is cell-based, murine. Particulars: 48 h, read-out: IC50 Renca. The method, boiled down: as §1
A further experiment relates to B16F10 (melanoma) cells. The experiment can be described thus: MTT cytotoxicity assay, B16F10. It is filed as cell-based, murine. Particulars: read-out: IC50 B16F10. The method, boiled down:
as §1

[3] abbreviates: MTT, 48 h, mean ± SD of three experiments.
Setting [4] is: MTT, mean ± SD of three experiments.

Where two headings read alike, the source gives them in different places.

On to `CC(=O)Nc1ccc(O)cc1` [APAP, Acetaminophen], for which the IC50 in the experiment with L-929 (Mus musculus, L929, 48 h) is 73.3 ± 0.88 µM; with HUVEC (Homo sapiens, HUVEC), above 100 µM; in experiment [1] (Mus musculus), above 100 µM; in experiment [2] (Mus musculus, Renca), above 100 µM; in the experiment on B16F10 (melanoma) cells (Mus musculus, B16-F10, 48 h), above 100 µM. For the same compound, in the experiment on 4T1 subcutaneous tumor, the “relative tumor volume versus PBS group” value was “no significant difference”. Also, the “NLRP3 inflammasome expression upregulation” value in the experiment on NLRP3 inflammasome is “approximately 1.2 fold”. Besides, the “protein concentrations of Sam50 and COX II” value in the experiment on Sam50 and COX II is “significantly downregulated”.
On to `O=C1[O][Pt]2([NH][C@@H]3CCCC[C@H]3[NH]2)[O]C1=O` [Oxa, Oxaliplatin], for which the IC50 in the experiment on L-929 (setting [3]) was 44.6 ± 0.93 µM; in the experiment on HUVEC (setting [4]) it was 32.5 ± 2.01 µM; in experiment [1] (setting [4]) it was 13.4 ± 0.66 µM; in experiment [2] (setting [4]), above 100 µM; with B16F10 (melanoma) cells (setting [3]), 25.9 ± 0.96 µM. Moreover, the “relative tumor volume versus PBS group” value in the experiment on 4T1 subcutaneous tumor is on record as “no significant difference”. Moreover, the “protein concentrations of Sam50 and COX II” value in the experiment with Sam50 and COX II is “no significant effect”.

Usually IC50 stands for the concentration that inhibits the measured activity by half.
